Values after ≈ are worked out from the molar mass of the structure shown. Active and inactive are the calls of the source. The rule behind the calls is not given here.
What was measured:
[1] = Inhibition of Wnt signaling (unknown origin) expressed in mouse L Wnt3A cells co-cultured with HEK293 cells after 48 hrs by Super-top flash reporter gene assay; type: cell-based; conditions: Homo sapiens, HEK293, 48 h
Outline: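 Mouse L Wnt3A cells and HEK293 Super-Top Flash TCF-luciferase stable cells mixed 1:1, 12,000 cells/well, grown 24 h, then compound in DMSO diluted in DMEM added. After 48 h at 37°C, Bright-Glo luminescence read; IC50 from signal inhibition, geometric mean of at least two runs ± SEM; LGK974 standard in each run.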

[2] = Cytotoxicity against mouse NIH/3T3 cells by GRE-Luciferase reporter gene assay; type: cell-based; conditions: nih3t3
Outline: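 NIH3T3 cells carrying GRE-luciferase reporter stimulated with 10 nM SAG as Hh pathway agonist, used as counter-screen for nonspecific cytotoxicity.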

[3] = Effect on Wnt3A level in HEK293T cells transfected with pLibin-WNT3A plasmid at 0.1 uM after 48 hrs by Western blot technique; type: cell-based; conditions: human, hek-293t
Outline: (§1)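 HEK293T cells in 6-well plates at 60% confluence, transfected with 1 µg pLibin-WNT3A plasmid or vehicle and treated at the same time with 0.1 µM compound. After 48 h, culture supernatant and cell lysate (40-50 µg protein) separated by SDS-PAGE, blotted to PVDF and probed for Wnt3A.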

[4] = target: T1, Protein-serine O-palmitoleoyltransferase porcupine (Homo sapiens) (UniProt Q9H237); assay: Inhibition of porcupine (unknown origin) in HEK293T cells transfected with pLibin-WNT3A plasmid assessed as reduction in Wnt3A secretion into cell culture medium at 0.1 uM after 48 hrs by Western blot technique; type: cell-based; conditions: HEK-293T; outline: as §1
T1 sequence (whole entry): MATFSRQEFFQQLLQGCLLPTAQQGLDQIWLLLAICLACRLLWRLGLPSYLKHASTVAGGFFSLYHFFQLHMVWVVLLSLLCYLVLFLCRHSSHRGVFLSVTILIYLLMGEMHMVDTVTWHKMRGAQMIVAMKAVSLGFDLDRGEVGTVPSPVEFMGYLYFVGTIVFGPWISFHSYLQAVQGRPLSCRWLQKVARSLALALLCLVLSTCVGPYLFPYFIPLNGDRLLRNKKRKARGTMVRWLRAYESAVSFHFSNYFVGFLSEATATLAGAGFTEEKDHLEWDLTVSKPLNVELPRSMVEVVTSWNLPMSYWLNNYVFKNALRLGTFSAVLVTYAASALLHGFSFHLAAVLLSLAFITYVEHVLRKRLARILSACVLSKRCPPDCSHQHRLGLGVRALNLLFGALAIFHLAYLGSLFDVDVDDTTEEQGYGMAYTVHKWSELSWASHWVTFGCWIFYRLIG

[5] = Intrinsic clearance in human liver microsomes at 1 uM preincubated for 10 mins followed by NADPH addition measured for 30 to 60 mins by LC-MS/MS analysis; type: ADME; conditions: read-out: CLH
Outline: (§2)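 Liver microsomes (mouse or human, 0.2 mg/mL) with 1 µM substrate in 100 mM phosphate pH 7.4, preincubated 10 min, then started with 1 mM NADPH. Sampled at 0, 30, 60 min, quenched in cold acetonitrile with internal standard, LC-MS/MS. t1/2 from ln % remaining slope; scaled with 20 mg protein/g liver, liver 87.5 (mouse) or 25.7 (human) g/kg.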

[6] = Chemical stability in simulated gastric fluid assessed as compound remaining at 200 uM at 40 degC after 24 hrs by HPLC technique; type: physicochemical; conditions: read-out: Stability
Outline: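 Compound at 200 µM in simulated gastric fluid (3.8 mL conc. HCl diluted to 1000 mL water), held at 40°C for 24 h; percent remaining reported.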

Wnt3A = assay: Potency index, ratio of LGK974 IC50 to compound IC50 for Wnt signaling (unknown origin) expressed in mouse L Wnt3A cells co-cultured with HEK293; type: cell-based; conditions: Homo sapiens
[7] = Stability in rat plasma assessed as compound remaining at 1 uM after 8 hrs by LC-MS/MS analysis; type: ADME, cell-free; conditions: read-out: Stability
Outline: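 Compound at 1 µM incubated in blank rat plasma for 8 h, deproteinized with acetonitrile plus internal standard, centrifuged, supernatant measured by LC-MS/MS; percent remaining.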

[8] = Half life in mouse liver microsomes at 1 uM preincubated for 10 mins followed by NADPH addition measured for 30 to 60 mins by LC-MS/MS analysis; type: ADME; outline: as §2
[9] = Intrinsic clearance in mouse liver microsomes at 1 uM preincubated for 10 mins followed by NADPH addition measured for 30 to 60 mins by LC-MS/MS analysis; type: ADME; conditions: read-out: CLH; outline: as §2
[10] = Half life in human liver microsomes at 1 uM preincubated for 10 mins followed by NADPH addition measured for 30 to 60 mins by LC-MS/MS analysis; type: ADME; outline: as §2
[11] = Thermodynamic solubility of the compound in FaSSIF at 4 mg/ml at pH 6.5 after overnight incubation by LC-MS/MS analysis; type: physicochemical; conditions: read-out: Therm_solubility
Outline: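 4 mg/mL suspension in FaSSIF (pH 6.5) shaken 1 h, then equilibrated overnight at room temperature; supernatant after centrifugation quantified by LC-MS/MS.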

[12] = AUC (0 to 24 hrs) in Sprague-Dawley rat plasma at 10 mg/kg, po by LC-MS/MS analysis; type: ADME, organism-based; parameters: dose 10 mg/kg, time < 24 hr, route oral
Outline: (§3)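 Male Sprague-Dawley rats (200-250 g), fasted 12 h before dosing, food returned ~4 h post-dose. Solution at 1 mg/mL in NMP/Tween80/PEG400/water (10/1/50/39) given by tail vein at 2 mL/kg or oral gavage at 10 mL/kg. Plasma from timed blood samples precipitated with cold acetonitrile plus internal standard, measured by LC-MS/MS; noncompartmental PK parameters.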

Rattus norvegicus = assay: AUC (0 to 24 hrs) in Sprague-Dawley rat plasma at 2 mg/kg, iv by LC-MS/MS analysis; type: ADME, organism-based; parameters: dose 2 mg/kg, time < 24 hr, route intravenous; conditions: in vivo; outline: as §3
[13] = Tmax in Sprague-Dawley rat plasma at 10 mg/kg, po by LC-MS/MS analysis; type: ADME, organism-based; outline: as §3
[14] = Volume of distribution at steady state in Sprague-Dawley rat at 2 mg/kg, iv by LC-MS/MS analysis; type: ADME, organism-based; conditions: in vivo, read-out: Vdss; outline: as §3
[15] = Half life in Sprague-Dawley rat at 10 mg/kg, po by LC-MS/MS analysis; type: ADME, organism-based; conditions: in vivo; outline: as §3
[16] = Oral bioavailability in Sprague-Dawley rat at 10 mg/kg by LC-MS/MS analysis; type: ADME, organism-based; conditions: in vivo; outline: as §3
[17] = Half life in Sprague-Dawley rat at 2 mg/kg, iv by LC-MS/MS analysis; type: ADME, organism-based; conditions: in vivo; outline: as §3
[18] = Cmax in Sprague-Dawley rat plasma at 2 mg/kg, iv by LC-MS/MS analysis; type: ADME, organism-based; parameters: dose 2 mg/kg, route intravenous; outline: as §3
[19] = Cmax in Sprague-Dawley rat plasma at 10 mg/kg, po by LC-MS/MS analysis; type: ADME, organism-based; parameters: dose 10 mg/kg, route oral; outline: as §3

SMILES | IC50 [1] [nM] | Activity [2] | also measured
Cc1cc(-c2ccc(CC(=O)Nc3ccc4c(c3)oc3ccccc34)cc2)ccn1 | 9 | Non-toxic | –
Cc1cc(-c2ncc(CC(=O)Nc3ccc4c(c3)oc3ccccc34)cc2C)ccn1 | 13 | Non-toxic | –
Cc1cc(-c2ncc(CC(=O)Nc3ccc4c(c3)C(=O)c3ccccc3-4)cc2C)ccn1 | 2.8 | Non-toxic | –
Cc1cc(-c2ccc(CC(=O)Nc3ccc4c5ccccc5n(C)c4c3)cc2)ccn1 | 191 | Non-toxic | –
O=C(Cc1ccc2c(c1)C(=O)c1ccccc1-2)Nc1ccc(-c2cnccn2)cn1 | > 1000 | Non-toxic | –
O=C(Cc1ccc2c(c1)Cc1ccccc1-2)Nc1ccc(-c2cnccn2)cn1 | 454 | Non-toxic | –
Cc1cc(-c2ccc(CC(=O)Nc3ccc4c(c3)C(F)(F)c3ccccc3-4)cc2)ccn1 | 3.5 | Non-toxic | –
O=C(Cc1ccc2c(c1)C(=O)c1ccccc1-2)Nc1ccc(-c2cccnc2)cc1 | > 1000 | Non-toxic | –
O=C(Cc1ccc2c(c1)Cc1ccccc1-2)Nc1ccc(-c2cccnc2)cc1 | 231 | Non-toxic | –
O=C(Cc1ccc2c(c1)oc1ccccc12)Nc1ccc(-c2cccnc2)cc1 | 544 | Non-toxic | –
Cc1cc(-c2ncc(CC(=O)Nc3ccc4c5ccccc5n(C)c4c3)cc2C)ccn1 | 49 | Non-toxic | –
O=C(Cc1ccc2c(c1)oc1ccccc12)Nc1ccc(-c2cnccn2)cn1 | 136 | Non-toxic | –

These reach a lower IC50 [1]. Values come first.

IC50 [1] [nM] | SMILES | Activity [2] | also measured
0.9 | Cc1cc(-c2ncc(CC(=O)Nc3ccc(-c4cnccn4)cn3)cc2C)ccn1 [WNT-974] | – | Activity [3]: Non-toxic; inhibition [4]: Active
2.7 | Cc1cc(-c2ncc(CC(=O)Nc3ccc4c(c3)C(F)(F)c3ccccc3-4)cc2C)ccn1 | Non-toxic | –
0.45 | Cc1cc(-c2ccc(CC(=O)Nc3ccc4c(c3)C(=O)c3ccccc3-4)cc2)ccn1 | Non-toxic | CLint scaled at 1 µM [5]: 8.94 L/h/kg; remaining at 24 h, 200 µM [6]: 99%; Ratio IC50 (Wnt3A): 2; remaining at 8 h, 1 µM [7]: 100%; Activity [3]: Non-toxic; half-life at 1 µM [8]: 0.2 h; CLint scaled at 1 µM [9]: 30.5 L/h/kg; half-life at 1 µM [10]: 0.2 h; inhibition [4]: Active; solubility thermodynamic [11]: < 1 µg/mL
2.5 | Cc1cc(-c2ncc(CC(=O)Nc3ccc4c(c3)Cc3ccccc3-4)cc2C)ccn1 | Non-toxic | –
2.6 | Cc1cc(-c2ncc(CC(=O)Nc3ccc4c(c3)[nH]c3ccccc34)cc2C)ccn1 | Non-toxic | –
1.4 | Cc1cc(-c2ccc(CC(=O)Nc3ccc4c(c3)Cc3ccccc3-4)cc2)ccn1 | Non-toxic | –
2.3 | Cc1cc(-c2ccc(CC(=O)Nc3ccc4c(c3)[nH]c3ccccc34)cc2)ccn1 | Non-toxic | CLint scaled at 1 µM [5]: 2.46 L/h/kg; remaining at 24 h, 200 µM [6]: 100%; AUC(0-t) at 24 h [12]: 11.3 µg·h/mL; AUC (Rattus norvegicus): 7.442 µg·h/mL; Tmax [13]: 1 h; remaining at 8 h, 1 µM [7]: 100%; Vd [14]: 2.7 L/kg; Activity [3]: Non-toxic; half-life at 1 µM [8]: 1.52 h; CLint scaled at 1 µM [9]: 4.02 L/h/kg; half-life at 1 µM [10]: 0.717 h; half-life [15]: 3.1 h; bioavailability [16]: 30%; half-life [17]: 2.5 h; inhibition [4]: Active; Cmax [18]: 1.95 µg/mL; solubility thermodynamic [11]: 2 µg/mL (≈ 5.11 µM); Cmax [19]: 2.88 µg/mL
